# Assay results: ChEMBL document CHEMBL1155177, “Activity against human immunodeficiency virus type 1, intracellular metabolism, and effects on human DNA polymerases of 4'-ethynyl-2-fluoro-2'-deoxyadenosine” (Antimicrob Agents Chemother, 2007)
# What was measured:
# [1] = Cytotoxicity against human PHA-PBMC cells by MTT assay; type: cell-based
# [2] = tested on: Human immunodeficiency virus 1; experiment: Ratio of EC50 for R5-HIV1MDR/MM in human PHA-PBMC to EC50 for R5-HIV1Ba-L in human PHA-PBMC; type: functional
# [3] = tested on: Human immunodeficiency virus 1; experiment: Antiviral activity against X4-HIV1 NL4-3 assessed as […] in human MT4 cells by MTT assay; type: functional, organism-based; conditions: Human immunodeficiency virus 1, NL4-3, MT4
# [4] = tested on: CCRF-CEM; experiment: Metabolic stability of the compound in human CEM cells assessed as 3'-azido-2',3'-dideoxythymidine monophosphate intracellular levels at 200 nM after 24 hrs; type: ADME, cell-based; conditions: 0.2 µM
# In short: (§1)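 CEM cells (10^6 cells/ml) were loaded 6 h with 200 nM [3H]-labelled nucleoside, washed thoroughly, then cultured drug-free for 0, 2, 4, 8, 12 or 24 h. Cells were extracted in 60% methanol, and mono-, di- and triphosphates were quantified by SAX HPLC with fraction scintillation counting. Values are means of 2–3 independent experiments.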
# [5] = tested on: Human immunodeficiency virus 1; experiment: Antiviral activity against R5-HIV1MDR/G assessed as inhibition of p24 Gag protein in human PHA-PBMC by ELISA relative to X4-HIV1NL4-3; type: functional
# [6] = tested on: Human immunodeficiency virus 1; experiment: Antiviral activity against R5-HIV1MDR/G assessed as inhibition of p24 Gag protein production in human PHA-PBMC by ELISA; type: functional, organism-based
# In short: (§2)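 PHA-stimulated PBMC (10^6 cells/ml; 10^5 cells/well) were infected with 50 TCID50 of HIV-1Ba-L or a primary multidrug-resistant isolate and cultured with drug in 10-fold serial dilutions. On day 7, supernatant p24 Gag was measured by automated chemiluminescent enzyme immunoassay. EC50 is the concentration that halves p24 relative to drug-free cultures. Triplicate assays.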
# [7] = tested on: CCRF-CEM; experiment: Drug uptake in human CD4+CEM cells assessed as 4'-ethynyl-2-fluoro-2'-deoxyadenosine monophosphate half life at 200 nM; type: ADME, cell-based; conditions: 0.2 µM; in short: as §1
# [8] = tested on: MT4; experiment: Cytotoxicity against human MT4 cells by MTT assay; type: functional
# [9] = tested on: Human immunodeficiency virus 1; experiment: Antiviral activity against R5-HIV1MDR/C assessed as inhibition of p24 Gag protein production in human PHA-PBMC by ELISA; type: functional, organism-based; in short: as §2
# [10] = tested on: CCRF-CEM; experiment: Drug level in human CD4+CEM cells assessed as increase in 4'-ethynyl-2-fluoro-2'-deoxyadenosine triphosphate level at 0.1 uM after 6 hrs; type: ADME, cell-based
# In short: (§3)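 CEM cells (10^6 cells/ml) were incubated 6 h with 0.1, 1 or 10 µM [3H]-labelled nucleoside, then washed. Intracellular nucleosides/nucleotides were extracted in 60% methanol and separated by SAX ion-exchange HPLC on an ammonium phosphate gradient. One-minute fractions up to 40 min were scintillation-counted, and each peak plus flanking fractions were summed. Two independent experiments were run.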
# [11] = tested on: CCRF-CEM; experiment: Drug level in human CD4+CEM cells per 10^9 cells at 0.1 uM; type: ADME, cell-based; in short: as §3
# [12] = tested on: CCRF-CEM; experiment: Metabolic stability of the compound in human CD4+ CEM cells assessed as 4'-ethynyl-2-fluoro-2'-deoxyadenosine triphosphate intracellular levels at 200 nM after 8 hrs; type: ADME, cell-based; conditions: 0.2 µM; in short: as §1
# [13] = tested on: CCRF-CEM; experiment: Metabolic stability of the compound in human CEM cells assessed as 3'-azido-2',3'-dideoxythymidine triphosphate intracellular levels at 200 nM after 24 hrs; type: ADME, cell-based; conditions: 0.2 µM; in short: as §1
# [14] = tested on: Human immunodeficiency virus 1; experiment: Antiviral activity against HIV1 NL4-3 replication in human MT4 cells at 0.01 uM pretreated 48 hrs before infection assessed as protection at 0.01 uM by MTT assay; type: functional
# [15] = tested on: CCRF-CEM; experiment: Metabolic stability of the compound in human CD4+ CEM cells assessed as 4'-ethynyl-2-fluoro-2'-deoxyadenosine diphosphate intracellular levels at 200 nM after 8 hrs; type: ADME, cell-based; conditions: 0.2 µM; in short: as §1
# [16] = tested on: CCRF-CEM; experiment: Drug uptake in human CD4+CEM cells assessed as 4'-ethynyl-2-fluoro-2'-deoxyadenosine triphosphate half life at 200 nM; type: ADME, cell-based; conditions: 0.2 µM; in short: as §1
# [17] = tested on: Human immunodeficiency virus 1; experiment: Antiviral activity against R5-HIV1MDR/MM assessed as inhibition of p24 Gag protein production in human PHA-PBMC by ELISA; type: functional, organism-based; in short: as §2
# [18] = tested on: Human immunodeficiency virus 1; experiment: Ratio of EC50 for X4-HIV1MDR/C in human PHA-PBMC to EC50 for X4-HIV1NL4-3 in human MT4 cells; type: functional, NL4-3
# [19] = tested on: Human immunodeficiency virus 1; experiment: Antiviral activity against HIV1 NL4-3 replication in human MT4 cells at 0.01 uM pretreated 24 hrs before infection assessed as protection at 0.01 uM by MTT assay; type: functional
# [20] = tested on: CCRF-CEM; experiment: Metabolic stability of the compound in human CEM cells assessed as 3'-azido-2',3'-dideoxythymidine diphosphate intracellular levels at 200 nM after 24 hrs; type: ADME, cell-based; conditions: 0.2 µM; in short: as §1
# [21] = tested on: CCRF-CEM; experiment: Metabolic stability of the compound in human CD4+ CEM cells assessed as 4'-ethynyl-2-fluoro-2'-deoxyadenosine monophosphate intracellular levels at 200 nM after 8 hrs; type: ADME, cell-based; conditions: 0.2 µM; in short: as §1
# [22] = tested on: CCRF-CEM; experiment: Drug uptake in human CD4+CEM cells assessed as 4'-ethynyl-2-fluoro-2'-deoxyadenosine diphosphate half life at 200 nM; type: ADME, cell-based; conditions: 0.2 µM; in short: as §1
# [23] = tested on: Human immunodeficiency virus 1; experiment: Antiviral activity against R5-HIV1Ba-L assessed as inhibition of p24 Gag protein production in human PHA-PBMC by ELISA; type: functional, organism-based; conditions: Human immunodeficiency virus 1, Ba-L; in short: as §2
# [24] = tested on: CCRF-CEM; experiment: Drug uptake in human CD4+CEM cells assessed as 3'-azido-2',3'-dideoxythymidine triphosphate half life at 200 nM; type: ADME, cell-based; conditions: 0.2 µM; in short: as §1
# [25] = tested on: CCRF-CEM; experiment: Drug uptake in human CD4+CEM cells assessed as 3'-azido-2',3'-dideoxythymidine diphosphate half life at 200 nM; type: ADME, cell-based; conditions: 0.2 µM; in short: as §1
# [26] = tested on: CCRF-CEM; experiment: Drug level in human CD4+CEM cells assessed as increase in 3'-azido-2',3'-dideoxythymidine triphosphate level at 0.1 uM after 6 hrs; type: ADME, cell-based; in short: as §3
# [27] = tested on: Human immunodeficiency virus 1; experiment: Antiviral activity against HIV1 NL4-3 replication in human MT4 cells at 0.01 uM pretreated 24 hrs before infection assessed as protection at 1 uM by MTT assay; type: functional
# [28] = tested on: CCRF-CEM; experiment: Metabolic stability of the compound in human CD4+ CEM cells assessed as 3'-azido-2',3'-dideoxythymidine triphosphate intracellular levels at 200 nM after 8 hrs; type: ADME, cell-based; conditions: 0.2 µM; in short: as §1
# [29] = tested on: Human immunodeficiency virus 1; experiment: Antiviral activity against HIV1 NL4-3 replication in human MT4 cells at 0.01 uM pretreated 48 hrs before infection assessed as protection at 1 uM by MTT assay; type: functional
# [30] = tested on: CCRF-CEM; experiment: Metabolic stability of the compound in human CD4+ CEM cells assessed as 3'-azido-2',3'-dideoxythymidine diphosphate intracellular levels at 200 nM after 8 hrs; type: ADME, cell-based; conditions: 0.2 µM; in short: as §1
# [31] = tested on: CCRF-CEM; experiment: Metabolic stability of the compound in human CD4+ CEM cells assessed as 3'-azido-2',3'-dideoxythymidine monophosphate intracellular levels at 200 nM after 8 hrs; type: ADME, cell-based; conditions: 0.2 µM; in short: as §1
# [32] = tested on: CCRF-CEM; experiment: Drug uptake in human CD4+CEM cells assessed as 3'-azido-2',3'-dideoxythymidine monophosphate half life at 200 nM; type: ADME, cell-based; conditions: 0.2 µM; in short: as §1
# [33] = Inhibition of human DNA polymerase gamma using D21/D36 DNA as a template
# In short: (§4)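 Each 30-min, 37 °C reaction contained 50 mM Tris pH 8.0, 8 mM MgCl2, 60 mM KCl, 10 mM DTT, BSA, 0.3 µM [α-32P]dATP, inhibitor, and either 250 nM D21/D36 or 0.1 mg/ml activated calf thymus DNA. Enzyme was 1 unit polymerase α, 100 nM β or 2.5 nM γ. Reactions were stopped with EDTA and spotted onto DE81 filters. Incorporated dAMP was quantified by phosphorimaging to give the IC50.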
# [34] = Inhibition of human DNA polymerase beta using D21/D36 DNA as a template; in short: as §4
# [35] = Inhibition of human DNA polymerase alpha using calf thymus DNA as a template; in short: as §4
# [36] = Inhibition of human DNA polymerase gamma using calf thymus DNA as a template; in short: as §4
# [37] = Inhibition of human DNA polymerase beta using calf thymus DNA as a template; in short: as §4
compound,measurement,setting,value
C#C[C@]1(CO)O[C@@H](n2cnc3c(N)nc(F)nc32)C[C@@H]1O,CC50,[1],12000 nM
same,fold change (FC),[2],8
same,EC50,[3],1 nM
same,Activity,[4],31%
same,fold change (FC),[5],21
same,EC50,[6],21 nM
same,t1/2,[7],8.1 h
same,CC50,[8],11000 nM
same,EC50,[9],4 nM
same,Activity,[10],22
same,Drug uptake,[11],1730 pmol
same,Activity,[12],72%
same,Activity,[13],38%
same,Activity,[14],47%
same,Activity,[15],45%
same,t1/2,[16],17.2 h
same,EC50,[17],3 nM
same,fold change (FC),[18],4
same,Activity,[19],75%
same,Activity,[20],23%
same,Activity,[21],50%
same,t1/2,[22],6.7 h
same,EC50,[23],0.4 nM
CC(C)CN(C[C@@H](O)[C@H](Cc1ccccc1)NC(=O)O[C@H]1CCOC1)S(=O)(=O)c1ccc(N)cc1,CC50,[1],> 100000 nM
same,fold change (FC),[2],17
same,EC50,[3],24 nM
same,fold change (FC),[5],10
same,CC50,[8],> 100000 nM
same,EC50,[9],280 nM
same,fold change (FC),[18],12
Cc1cn([C@H]2C[C@H](N=[N+]=[N-])[C@@H](CO)O2)c(=O)[nH]c1=O [ZIDOVUDINE],t1/2,[24],2.8 h
same,t1/2,[25],1.6 h
same,CC50,[1],> 10000 nM
same,Activity,[26],2.4
same,fold change (FC),[2],22
same,Activity,[27],55%
same,EC50,[3],33 nM
same,Activity,[4],10%
same,fold change (FC),[5],12
same,EC50,[6],380 nM
same,Activity,[28],26%
same,CC50,[8],> 100000 nM
same,Activity,[29],9.2%
same,EC50,[9],390 nM
same,Drug uptake,[11],4349 pmol
same,Activity,[13],9%
same,Activity,[30],26%
same,EC50,[17],340 nM
same,Activity,[31],16%
same,fold change (FC),[18],12
same,Activity,[20],11%
same,t1/2,[32],1.4 h
C[C@H](Cn1cnc2c(N)ncnc21)OCP(=O)(O)O [TENOFOVIR ANHYDROUS],CC50,[1],53000 nM
same,fold change (FC),[2],3
same,Activity,[27],90%
same,fold change (FC),[5],3
same,EC50,[6],87 nM
same,Activity,[29],64%
same,EC50,[9],47 nM
same,EC50,[17],82 nM
same,fold change (FC),[18],2
same,EC50,[23],32 nM
CC(C)(C)NC(=O)[C@@H]1C[C@@H]2CCCC[C@@H]2CN1C[C@@H](O)[C@H](Cc1ccccc1)NC(=O)[C@H](CC(N)=O)NC(=O)c1ccc2ccccc2n1,CC50,[1],78000 nM
same,fold change (FC),[2],28
same,fold change (FC),[5],3
same,EC50,[6],26 nM
same,CC50,[8],26000 nM
same,EC50,[9],37 nM
same,EC50,[17],220 nM
same,fold change (FC),[18],4
Nc1ncnc2c1ncn2[C@H]1CC[C@@H](COP(=O)(O)OP(=O)(O)OP(=O)(O)O)O1 [DDA-TRIPHOSPHATE],IC50,[33],2000 nM
same,Ki,[33],4600 nM
same,IC50,[34],3000 nM
same,IC50,[35],> 100000 nM
same,IC50,[36],200 nM
same,IC50,[37],200 nM
C#C[C@]1(COP(=O)(O)OP(=O)(O)OP(=O)(O)O)O[C@@H](n2cnc3c(N)nc(F)nc32)C[C@@H]1O,IC50,[33],> 100000 nM
same,Ki,[33],24400 nM
same,IC50,[34],> 100000 nM
same,IC50,[35],> 100000 nM
same,IC50,[36],10000 nM
same,IC50,[37],> 100000 nM
